Measured values reported in ChEMBL document CHEMBL3098025, “Optimization of potency and pharmacokinetics of tricyclic indole derived inhibitors of HCV NS5B polymerase. Identification of ester prodrugs with improved oral pharmacokinetics” (Bioorg Med Chem, 2014).

What was measured:
[1] = AUC (0 to 6 hrs) in cynomolgus monkey at 3 mg/kg, po; assay type: ADME, organism-based, Macaca fascicularis; parameters: time < 6 hr, dose 3 mg/kg, route oral; conditions: plasma
[2] = AUC (0 to 6 hrs) in Sprague-Dawley rat at 10 mg/kg, po; assay type: ADME, organism-based; parameters: time < 6 hr, dose 10 mg/kg, route oral; conditions: plasma
Summary of the method: (§1)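 Sprague Dawley rats received esters orally at 10 mg/kg in 0.4% methylcellulose, given as trifluoroacetate salts. Plasma levels of both the intact ester prodrug and the acid metabolite were measured. AUC was integrated over 0–6 h after dosing.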

[3] = test system: Hepatitis C virus; test: Antiviral activity against HCV1b assessed as inhibition of viral replication; assay type: functional, organism-based, Hepacivirus hominis; conditions: genotype 1b
Summary of the method: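 In the cell-based HCV replicon assay, viral RNA levels were measured. EC50 is the concentration giving a 50% reduction in replicon RNA.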

[4] = Inhibition of HCV1b NS5B polymerase; parameters: species or system Hepatitis C virus subtype 1b
[5] = test system: Rattus norvegicus; test: Prodrug conversion in Sprague-Dawley rat assessed as AUC (0 to 6 hrs) of 6-((6-Chloro-1H-benzo[d]imidazol-5-yl)methyl)-4-fluoro-8-(2-oxo-1,2-dihydropyridin-3-yl)-6H-furo[2,3-e]indole-7-carboxylic acid level at 10 mg/kg, po; assay type: ADME, organism-based; parameters: time < 6 hr, dose 10 mg/kg, route oral; conditions: in vivo; summary of the method: as §1
[6] = test system: Rattus norvegicus; test: Prodrug conversion in Sprague-Dawley rat assessed as AUC (0 to 6 hrs) of parent compound level at 10 mg/kg, po; assay type: ADME, organism-based; parameters: time < 6 hr, dose 10 mg/kg, route oral; conditions: in vivo; summary of the method: as §1
[7] = test system: Liver microsome; test: Metabolic stability in human liver microsomes assessed as glutathione adduct formation; assay type: ADME
[8] = test system: Liver microsome; test: Metabolic stability in human liver microsomes assessed as oxidation; assay type: ADME
[9] = test system: Plasma; test: Metabolic stability in po dosed Sprague-Dawley rat plasma assessed as glutathione adduct formation; assay type: ADME, organism-based; conditions: in vivo
Summary of the method: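 Plasma samples from the full rat PK study (oral, 3 mg/kg) were analysed for metabolites, including glutathione adducts.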

[10] = Oral bioavailability in Sprague-Dawley rat at 3 mg/kg; assay type: ADME, organism-based; conditions: in vivo
[11] = test system: Cynomolgus monkey; test: Prodrug conversion in cynomolgus monkey assessed as AUC (0 to 24 hrs) of 4-Fluoro-6-((6-fluoro-1H-benzo[d]imidazol-5-yl)methyl)-8-(2-oxo-1,2-dihydropyridin-3-yl)-6H-furo[2,3-e]indole-7-carboxylic acid level at 3 mg/kg, po; assay type: ADME, organism-based, Macaca fascicularis; parameters: time < 24 hr, dose 3 mg/kg, route oral; conditions: in vivo
[12] = test system: Rattus norvegicus; test: Prodrug conversion in Sprague-Dawley rat assessed as AUC (0 to 24 hrs) of 4-Fluoro-6-((6-fluoro-1H-benzo[d]imidazol-5-yl)methyl)-8-(2-oxo-1,2-dihydropyridin-3-yl)-6H-furo[2,3-e]indole-7-carboxylic acid level at 10 mg/kg, po; assay type: ADME, organism-based; parameters: time < 24 hr, dose 10 mg/kg, route oral; conditions: in vivo
Summary of the method: (§2)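 Dimethylaminoethyl ester prodrugs were dosed orally to rats at 10 mg/kg in 0.4% methylcellulose.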

[13] = test system: Cynomolgus monkey; test: Prodrug conversion in cynomolgus monkey assessed as AUC (0 to 24 hrs) of 4-Fluoro-6-((6-fluoro-1H-indazol-5-yl)methyl)-8-(2-oxo-1,2-dihydropyridin-3-yl)-6H-furo[2,3-e]indole-7-carboxylic acid level at 3 mg/kg, po; assay type: ADME, organism-based, Macaca fascicularis; parameters: time < 24 hr, dose 3 mg/kg, route oral; conditions: in vivo
[14] = test system: Rattus norvegicus; test: Prodrug conversion in Sprague-Dawley rat assessed as AUC (0 to 24 hrs) of 4-Fluoro-6-((6-fluoro-1H-indazol-5-yl)methyl)-8-(2-oxo-1,2-dihydropyridin-3-yl)-6H-furo[2,3-e]indole-7-carboxylic acid level at 10 mg/kg, po; assay type: ADME, organism-based; parameters: time < 24 hr, dose 10 mg/kg, route oral; conditions: in vivo; summary of the method: as §2

Row | SMILES | AUC(0-t) at 6 h [2] | EC50 [3] | IC50 [4] | further results
1 | Nc1cc(Cn2c(C(=O)O)c(-c3ccc[nH]c3=O)c3c4occc4c(F)cc32)c2ccccc2n1 | 24 µM·h | 6 nM | 4 nM | AUC(0-t) at 6 h [1]: 0.4 µM·h
2 | CC(CN(C)C)OC(=O)c1c(-c2ccc[nH]c2=O)c2c3occc3c(F)cc2n1Cc1cc2[nH]cnc2cc1Cl.O=C(O)C(F)(F)F (stereo not given) |  |  |  | AUC [5]: 32.6 µM·h; AUC [6]: 0.8 µM·h
3 | Cn1nc(N)c2cc(Cn3c(C(=O)O)c(-c4ccc[nH]c4=O)c4c5occc5c(F)cc43)c(F)cc21 | 7.2 µM·h | 20 nM | 6 nM | 
4 | O=C(O)c1c(-c2ccc[nH]c2=O)c2c3occc3cc(F)c2n1Cc1cc(F)ccc1F |  | 2600 nM | 17 nM | 
5 | CCOC(=O)c1c(-c2ccc[nH]c2=O)c2c3occc3c(F)cc2n1Cc1cc2[nH]cnc2cc1Cl |  |  |  | AUC [6]: 0.1 µM·h
6 | O=C(O)c1c(-c2ccc[nH]c2=O)c2c3occc3c(F)cc2n1Cc1cc(F)ccc1F |  |  | 2 nM | EC90 [3]: 90 nM; Stability [7]: Stable; Stability [8]: Stable
7 | O=C([O-])c1c(-c2ccc[nH]c2=O)c2c3occc3c(F)cc2n1Cc1cc2[nH]cnc2cc1Cl.[Na+] |  |  |  | AUC [5]: 2.1 µM·h
8 | NC(=O)c1ccc(F)c(Cn2c(C(=O)O)c(-c3ccc[nH]c3=O)c3c4occc4c(F)cc32)c1 | 1.7 µM·h | 15 nM | 4 nM | Stability [9]: Stable; bioavailability [10]: 1.5%
9 | CC(OC(=O)c1c(-c2ccc[nH]c2=O)c2c3occc3c(F)cc2n1Cc1cc2[nH]cnc2cc1Cl)c1ccccc1 (stereo not given) |  |  |  | AUC [5]: 0.2 µM·h; AUC [6]: 0.3 µM·h
10 | Cc1cc2[nH]ncc2cc1Cn1c(C(=O)O)c(-c2ccc[nH]c2=O)c2c3occc3c(F)cc21 | 2.1 µM·h | 2 nM | 3 nM | 

More lines, main results first:

Row | AUC(0-t) at 6 h [2] | EC50 [3] | IC50 [4] | SMILES | further results
11 | 9.3 µM·h | 4 nM | 3 nM | O=C(O)c1c(-c2ccc[nH]c2=O)c2c3occc3c(F)cc2n1Cc1cc2cn[nH]c2cc1F | AUC(0-t) at 6 h [1]: 1 µM·h
12 | 1.2 µM·h | 8 nM | 6 nM | O=C(O)c1c(-c2ccc[nH]c2=O)c2c3occc3c(F)cc2n1Cc1cc2[nH]cnc2cc1Cl | 
13 |  | 6 nM |  | CN(C)CCOC(=O)c1c(-c2ccc[nH]c2=O)c2c3occc3c(F)cc2n1Cc1cc2[nH]cnc2cc1F.O=C(O)C(F)(F)F | AUC [11]: 14.6 µM·h; AUC [12]: 159 µM·h
14 |  | 6 nM |  | CN(C)CCOC(=O)c1c(-c2ccc[nH]c2=O)c2c3occc3c(F)cc2n1Cc1cc2cn[nH]c2cc1F.O=C(O)C(F)(F)F | AUC [13]: 33 µM·h; AUC [14]: 222 µM·h
